{"source": "ChEMBL document CHEMBL1133421", "about": "“Novel peptidomimetic hematoregulatory compounds” (2000)", "tested_on": "Murine stromal cell line", "assay": "In vitro ability to induce a hematopoietic synergistic factor from a murine stromal cell line at 0.10 ug/mL; Not Detected", "type": "functional, cell-based", "conditions": "Mus musculus", "summary_of_the_method": "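Murine stromal cell line C6.4 exposed to test compounds at 0.10, 1.0 and 10.0 µg/mL. Stromal supernatants then assayed for induced hematopoietic synergistic factor (HSF) activity in a murine bone marrow CFU-GM colony assay. Reference peptide included in every assay at 1.0 µg/mL as positive control.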", "data": [{"smiles": "O=C(CCNC(=O)[C@H](CO)NC(=O)c1ccc[nH]1)Nc1ccc(NC(=O)CCNC(=O)[C@H](CO)NC(=O)c2ccc[nH]2)cc1", "values": [{"measurement": "HSF release", "result": "Not detected"}]}]}
